{
  "source": "ChEMBL document CHEMBL3085658",
  "about": "“Novel toll-like receptor 4 (TLR4) antagonists identified by structure- and ligand-based virtual screening” (Eur J Med Chem, 2013)",
  "note": "The source made the active and inactive calls. The rule behind the calls is not given here.",
  "data": [
    {"tested_on": "HEK293", "test": "Cytotoxicity against HEK293 cells after 24 hrs by flow cytometry", "format": "cell-based", "conditions": "human, hek293, 24 h", "outline": "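HEK293 cells were cultured for 24 h with compound at 100 or 200 µM, with DMSO as control. Cells were then harvested and stained with propidium iodide to count dead cells. Solubility in RPMI 1640 was first checked by light microscopy for precipitation.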", "values": [
      {"smiles": "Cc1ccccc1NC(=O)NCCNc1ccc(Nc2ccccn2)nn1", "Activity": "Toxic"},
      {"smiles": "COc1ccc(OC[C@H](O)CN(C)C(=O)c2ccc(Cl)cc2)cc1", "Activity": "Toxic"},
      {"smiles": "O=C(CN1CCC[C@H]1c1nc2ccccc2s1)c1c[nH]c(C(=O)N2CCCC2)c1", "Activity": "Toxic"},
      {"smiles": "Cc1cc([C@@H]2CCCN2C[C@H](O)COc2ccc(Cl)cc2)on1", "Activity": "Toxic"}
    ]},
    {"tested_on": "PBMC", "test": "Inhibition of TNFalpha secretion in human PBMC preincubated at 100 uM for 2 hrs before LPS challenge measured after 48 hrs by ELISA", "format": "functional", "conditions": "not given", "outline": "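PBMCs were isolated from healthy volunteer blood and pre-incubated with compound for 2 h. They were then challenged with LPS for 48 h, with TAK-242 as positive control. Supernatant TNF-α was measured by ELISA, and significance was tested by unpaired t tests.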", "units": {"inhibition at 100 µM": "%"}, "values": [
      {"smiles": "CN(CC(=O)Nc1ccc(N2CCOCC2)cc1)Cc1nc2scc(-c3ccccc3)c2c(=O)[nH]1", "inhibition at 100 µM": 93.3},
      {"smiles": "COc1ccc(O)c(C(=O)c2cnc(/N=C(\\N)Nc3ccc(F)cc3)nc2)c1", "inhibition at 100 µM": 87.4},
      {"smiles": "Cc1ccccc1Nc1nc(N)nc(CN2CCC[C@@H]2c2nc3ccccc3s2)n1", "inhibition at 100 µM": 80.8}
    ]},
    {"biological_target": "T1, Toll-like receptor 4 (Homo sapiens, UniProt O00206)", "T1 sequence (O00206 whole entry)": "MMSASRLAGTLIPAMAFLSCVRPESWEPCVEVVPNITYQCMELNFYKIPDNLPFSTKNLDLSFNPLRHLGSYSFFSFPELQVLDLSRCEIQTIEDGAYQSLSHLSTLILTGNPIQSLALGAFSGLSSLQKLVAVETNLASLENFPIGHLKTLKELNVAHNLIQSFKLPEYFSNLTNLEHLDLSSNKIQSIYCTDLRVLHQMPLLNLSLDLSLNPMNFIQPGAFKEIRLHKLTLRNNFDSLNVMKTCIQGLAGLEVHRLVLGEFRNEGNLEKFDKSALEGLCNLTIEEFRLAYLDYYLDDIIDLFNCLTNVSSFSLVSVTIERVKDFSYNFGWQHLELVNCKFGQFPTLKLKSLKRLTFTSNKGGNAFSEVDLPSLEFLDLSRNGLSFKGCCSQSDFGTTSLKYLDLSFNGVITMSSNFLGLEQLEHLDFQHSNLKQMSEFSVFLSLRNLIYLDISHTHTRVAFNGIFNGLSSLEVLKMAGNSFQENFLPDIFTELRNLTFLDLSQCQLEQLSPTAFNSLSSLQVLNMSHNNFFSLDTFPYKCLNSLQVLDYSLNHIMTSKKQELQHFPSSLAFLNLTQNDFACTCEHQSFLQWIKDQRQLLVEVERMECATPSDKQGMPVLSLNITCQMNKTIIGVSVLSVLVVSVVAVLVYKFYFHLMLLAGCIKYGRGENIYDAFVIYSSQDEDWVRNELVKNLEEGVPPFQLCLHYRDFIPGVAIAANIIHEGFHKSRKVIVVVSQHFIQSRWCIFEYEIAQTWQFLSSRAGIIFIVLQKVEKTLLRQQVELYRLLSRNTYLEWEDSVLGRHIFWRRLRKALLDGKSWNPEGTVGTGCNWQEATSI", "test": "Binding affinity to human recombinant TLR4 at >320 uM by SPR method", "conditions": "not given", "outline": "(§1)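 Recombinant human TLR4 was amine-coupled to a CM5 chip at about 8000 RU. Titration was run at 25 °C in PBS pH 7.4 with 2% DMSO, at 0, 5, 10, 20, 40, 80 (repeated at the end), 160 and 320 µM. Each injection lasted 1 min and dissociation was followed for 30 s. The response at the end of association was plotted against concentration.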", "values": [
      {"smiles": "COc1ccc(O)c(C(=O)c2cnc(/N=C(\\N)Nc3ccc(F)cc3)nc2)c1", "Activity": "inactive"}
    ]},
    {"biological_target": "T1, Toll-like receptor 4", "test": "Binding affinity to human recombinant TLR4 at 20 uM by SPR method", "conditions": "not given", "outline": "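Recombinant human TLR4 was amine-coupled to a CM5 chip at about 8000 RU, with a reference flow cell. Runs were at 25 °C in PBS pH 7.4 plus 2% DMSO running buffer. Compounds were injected at 20 and 200 µM for 1 min, and dissociation was monitored for 30 s. Responses were compared against buffer injection, with no regeneration.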", "values": [
      {"smiles": "COc1ccc(O)c(C(=O)c2cnc(/N=C(\\N)Nc3ccc(F)cc3)nc2)c1", "Activity": "Active"}
    ]},
    {"biological_target": "T1, Toll-like receptor 4", "test": "Binding affinity to human recombinant TLR4 up to 320 uM by SPR method", "conditions": "not given", "outline": "as §1", "values": [
      {"smiles": "COc1ccc(O)c(C(=O)c2cnc(/N=C(\\N)Nc3ccc(F)cc3)nc2)c1", "Activity": "Active"}
    ]},
    {"biological_target": "T1, Toll-like receptor 4", "test": "Antagonist activity at human TLR4 expressed in LPS-stimulated HEK293 cells co-expressing MD-2 and CD14 after 2 hrs by SEAP assay", "conditions": "not given", "values": [
      {"smiles": "O=C(CCc1nc(O)c2c3c(sc2n1)CCCC3)NCC(=O)Nc1ccccc1Br", "IC50": "ND(Insoluble)"},
      {"smiles": "C[C@@H](SCc1nc2scc(-c3ccccc3)c2c(=O)[nH]1)C(=O)Nc1ccc2c(c1)OCO2", "IC50": "Not Active"},
      {"smiles": "CC(C)(C)[C@H]1CCc2c(sc3nc(CCC(=O)NCc4ccc5c(c4)OCO5)[nH]c(=O)c23)C1", "IC50": "ND(Insoluble)"},
      {"smiles": "Cc1cccc(NC(=O)CNC(=O)CCc2nc(O)c3c4c(sc3n2)CCCC4)c1C", "IC50": "ND(Insoluble)"},
      {"smiles": "COc1ccc(OC[C@H](O)CN2CCc3ccccc3C2)cc1", "IC50": "ND(Insoluble)"},
      {"smiles": "C[C@H](Sc1nc2scc(-c3cccs3)c2c(=O)[nH]1)C(=O)NC(=O)NC1CCCCC1", "IC50": "ND(Insoluble)"},
      {"smiles": "O=C(CSc1nnc(-c2ccc3c(c2)OCCO3)c(O)n1)Nc1ccc(F)c(F)c1", "IC50": "ND(Insoluble)"},
      {"smiles": "COC(=O)c1ccc(/C=N/NC(=O)c2cc(-c3cccc([N+](=O)[O-])c3)[nH]n2)cc1", "IC50": "ND(Insoluble)"},
      {"smiles": "O=C(NCCNC(=O)c1cc2ccccc2[nH]1)C(=O)NCc1ccc2c(c1)OCO2", "IC50": "Not Active"},
      {"smiles": "N/C(=N\\C(=O)c1ccc(-c2ccccc2)cc1)Nc1nc2ccccc2o1", "IC50": "ND(Insoluble)"},
      {"smiles": "COc1ccc(NC(=N)Nc2nc(C)c(Cc3ccccc3)c(O)n2)cc1", "IC50": "ND(Insoluble)"},
      {"smiles": "COc1ccccc1CNC(=O)c1ccccc1NS(=O)(=O)c1ccc2[nH]c(=O)[nH]c2c1", "IC50": "ND(Insoluble)"},
      {"smiles": "O=C(CSCC(=O)Nc1ccccc1)NNC(=O)Nc1ccc(Cl)cc1", "IC50": "ND(Insoluble)"},
      {"smiles": "COc1ccc(NC(=O)CN(C)C(=O)c2cc(-c3ccc(C)s3)[nH]n2)cc1", "IC50": "ND(Insoluble)"},
      {"smiles": "N=C(NC1=N[C@@H](CC(=O)Nc2ccc(Cl)cc2)C(O)=N1)Nc1ccccc1", "IC50": "Not Active"},
      {"smiles": "Cc1ccc(Cn2cc(C(=O)NNC(=O)Nc3ccc4c(c3)OCO4)ccc2=O)cc1", "IC50": "ND(Insoluble)"},
      {"smiles": "Cc1nn(Cc2ccccc2Cl)c(C)c1CN(C)C(=O)/C=C/c1cccs1", "IC50": "Not Active"},
      {"smiles": "Cc1nn(-c2ccccc2)c(C)c1CN(C)C[C@@H](O)Cn1cccn1", "IC50": "Not Active"},
      {"smiles": "O=c1[nH]c(CN2CCC[C@@H]2c2ccc3c(c2)OCCCO3)nc2scc(-c3ccccc3)c12", "IC50": "ND(Insoluble)"},
      {"smiles": "CCN(CC(=O)Nc1ccc2c(c1)OCCO2)Cc1nc2scc(-c3ccc(C)s3)c2c(=O)[nH]1", "IC50": "ND(Insoluble)"},
      {"smiles": "Cc1ccc(C(=O)Nc2c(N)nc(SCC(=O)NCc3ccc4c(c3)OCO4)[nH]c2=O)cc1", "IC50": "ND(Insoluble)"},
      {"smiles": "O=C(NCCNc1ccc(Nc2ccccn2)nn1)Nc1ccccc1F", "IC50": "Not Active"},
      {"smiles": "Cc1nn(Cc2ccccc2Cl)c(C)c1CN(C)C(=O)/C=C/c1ccc2c(c1)OCO2", "IC50": "Not Active"},
      {"smiles": "N#Cc1ccc(OC[C@H](O)CNCc2nc3ccccc3s2)cc1", "IC50": "Not Active"},
      {"smiles": "C[C@H](SCc1nc2scc(-c3ccccc3)c2c(=O)[nH]1)C(=O)NCc1nc2ccccc2[nH]1", "IC50": "ND(Insoluble)"},
      {"smiles": "O=C(CCc1nc2sc3c(c2c(=O)[nH]1)CCCC3)NCc1nc2ccccc2[nH]1", "IC50": "ND(Insoluble)"},
      {"smiles": "CN(CC(=O)Nc1cccc(F)c1)Cc1nc2scc(-c3ccc(F)cc3)c2c(=O)[nH]1", "IC50": "ND(Insoluble)"},
      {"smiles": "CCN1CCN(CCNC(=O)[C@H](C)C2CCN(C(=O)c3cc4cc(Cl)ccc4[nH]3)CC2)CC1", "IC50": "ND(Insoluble)"},
      {"smiles": "O=C(CSCC(=O)Nc1ccccc1)NNC(=O)Nc1ccccc1", "IC50": "ND(Insoluble)"},
      {"smiles": "CC(C)(C)[C@@H]1CCc2c(sc3nc(CCC(=O)N4CCN(c5ccccn5)CC4)[nH]c(=O)c23)C1", "IC50": "ND(Insoluble)"},
      {"smiles": "COc1cccc(NC(=O)/C=C(\\C)NNC(=O)c2ccc(-c3ccccc3)cc2)c1", "IC50": "ND(Insoluble)"},
      {"smiles": "O=C(CSc1nnc(-c2ccc3c(c2)OCCO3)c(O)n1)Nc1ccc(F)cc1", "IC50": "ND(Insoluble)"},
      {"smiles": "Cc1nn(Cc2ccccc2Cl)c(C)c1CN(C)CCn1nc2ccccn2c1=O", "IC50": "Not Active"},
      {"smiles": "CN(Cc1nc2ccccc2s1)C[C@@H](O)COc1ccc(F)cc1", "IC50": "Not Active"},
      {"smiles": "CN(CC(=O)Nc1ccc(Cl)c(Cl)c1)Cc1nc2scc(-c3ccc(F)cc3)c2c(=O)[nH]1", "IC50": "ND(Insoluble)"},
      {"smiles": "Nc1nc(CSc2nnc(Cc3ccccc3F)n2N)nc(Nc2ccc(Cl)cc2)n1", "IC50": "Not Active"},
      {"smiles": "Cc1ncc(CN(C)C[C@@H](O)COc2ccc(F)cc2)s1", "IC50": "ND(Insoluble)"},
      {"smiles": "CC(C)c1ccc(NC(=O)CCc2csc(NC(=O)c3ccc[nH]c3=O)n2)cc1", "IC50": "ND(Insoluble)"}
    ]},
    {"biological_target": "T1, Toll-like receptor 4", "test": "Antagonist activity at human TLR4 expressed in LPS-stimulated HEK293 cells co-expressing MDM2 and CD14 after 2 hrs by SEAP assay", "format": "cell-based", "conditions": "in the assay text read “MD-2” for “MDM2”", "outline": "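HEK-Blue hTLR4 cells (HEK293 co-transfected with human TLR4, MD-2, CD14 and an inducible SEAP reporter) were cultured per provider instructions. They were pre-incubated with compound at various concentrations for 2 h at 37 C, then challenged with LPS for 20 h. Supernatant SEAP was read colorimetrically, and IC50 was calculated from the decrease in absorbance.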", "units": {"IC50": "µM"}, "values": [
      {"smiles": "CN(CC(=O)Nc1ccc(N2CCOCC2)cc1)Cc1nc2scc(-c3ccccc3)c2c(=O)[nH]1", "IC50": 168},
      {"smiles": "COc1ccc(O)c(C(=O)c2cnc(/N=C(\\N)Nc3ccc(F)cc3)nc2)c1", "IC50": 16.6},
      {"smiles": "Cc1ccccc1Nc1nc(N)nc(CN2CCC[C@@H]2c2nc3ccccc3s2)n1", "IC50": 64.1}
    ]}
  ]
}
